Experimental data taken from ChEMBL document CHEMBL3525987, “Assessment of exposure of metabolites in preclinical species and humans at steady state from the single-dose radiolabeled absorption, distribution, metabolism, and excretion studies: a case study” (Drug Metab Dispos, 2012).

Experiments:
Conditions in all cases: in vivo
[1] = Drug recovery in urine of male Sprague-Dawley rat at 10 mg/kg, po administered as single dose via gavage measured after 168 hrs by liquid scintillation counting; type: ADME, organism-based; design: dose 10 mg/kg, dosed compound name [14C]lixivaptan, route oral
In short: (§1)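 Intact SD rats (3/gender) dosed by gavage with [14C]drug 10 mg/kg (10 ml/kg, pluronic F68/water), housed in metabolism cages; urine and feces at 0-8, 8-24 h, then every 24 h to 7 days. Urine counted by LSC; feces homogenized 20% w/w in water, combusted, trapped CO2 counted; cage wash/debris included; % of dose.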

[2] = system: Canis familiaris; assay: AUC(0 to infinity) as total radioactivity in male beagle dog plasma at 10 mg/kg, po administered as single dose by LC-MS/MS analysis; type: ADME, organism-based, Canis lupus familiaris; design: time infinity, dose 10 mg/kg, dosed compound name [14C]lixivaptan, route oral
In short: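 Four male beagles were fasted 18 h and gavaged once with 10 mg/kg (2 ml/kg) [14C]lixivaptan as a 5.0 mg/ml water/pluronic F68 suspension. Jugular K2EDTA blood was sampled from 0.25 to 168 h. Plasma total radioactivity was counted by LSC as ng-equiv/ml and lixivaptan by validated LC-MS/MS. Noncompartmental Cmax, t1/2 and trapezoidal AUC were derived.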

[3] = Drug recovery in feces of male beagle dog at 10 mg/kg, po administered as single dose via gavage measured after 168 hrs by liquid scintillation counting; type: ADME, organism-based, Canis lupus familiaris; design: dose 10 mg/kg, dosed compound name [14C]lixivaptan, route oral
In short: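 Four male beagles got 10 mg/kg (2 ml/kg) [14C]drug suspension (5.0 mg/ml, pluronic F68/water, 1.04 µCi/mg) by gavage. Urine and feces collected over dry ice at 0-8, 8-24 h, then every 24 h to 7 days; urine by LSC, fecal homogenates combusted then LSC; cage wash/debris included; % of dose.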

[4] = system: Homo sapiens; assay: Cmax in human at 100 mg, po
[5] = Drug recovery in feces of male Sprague-Dawley rat at 10 mg/kg, po administered as single dose via gavage measured after 168 hrs by liquid scintillation counting; type: ADME, organism-based; design: dose 10 mg/kg, dosed compound name [14C]lixivaptan, route oral; in short: as §1
[6] = Drug recovery in urine of human at […], po administered as single dose measured after 168 hrs by liquid scintillation counting; type: ADME, organism-based; design: dosed compound name [14C]lixivaptan, route oral
In short: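 Healthy male volunteers given single oral 100 mg (200 µCi) [14C]drug capsules after ≥10 h fast. Urine at 0-4, 4-8, 8-12, 12-24 h then 24-h intervals; feces as passed, to 168 h. Urine LSC; feces homogenized in water, combusted, LSC; % of dose.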

[7] = system: Homo sapiens; assay: Drug level in human plasma at 100 mg, po administered as single dose measured after 12 hrs by liquid scintillation counting; type: ADME, organism-based; design: dosed compound name [14C]lixivaptan
In short: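 Healthy male volunteers fasted ≥10 h, given single oral 100 mg (200 µCi) [14C]drug as two 50-mg capsules with 250 ml water. Plasma (from ~50 ml blood) at 0.5, 2, 4, 8, 12, 24, 36 h, profiled per subject. Acetonitrile extraction, C18 radio-HPLC with 0.2% formic acid acetonitrile/water gradient, on-line radioactivity detection as % plasma radioactivity; ng-equiv/ml from % × total radioactivity.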

[8] = system: Rattus norvegicus; assay: Total drug recovery in bile duct-cannulated female Sprague-Dawley rat at 10 mg/kg, po administered as single dose via gavage measured 0 to 48 hrs by liquid scintillation counting; type: ADME, organism-based; design: dose 10 mg/kg, dosed compound name [14C]lixivaptan, route oral
[9] = system: Canis familiaris; assay: Drug level in beagle dog plasma at 10 mg/kg, po administered as single dose measured after 2 hrs by liquid scintillation counting; type: ADME, organism-based, Canis lupus familiaris; design: dose 10 mg/kg, dosed compound name [14C]lixivaptan, route oral
In short: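 Four male beagles fasted 18 h were gavaged once with [14C]lixivaptan at 10 mg/kg (2 ml/kg). The 5.0 mg/ml suspension was in deionized water with pluronic F68 (1.04 µCi/mg). Jugular K2EDTA plasma was taken at 2, 8 and 24 h and extracted twice with 2 volumes of acetonitrile. Profiling used C18 radio-HPLC (ammonium formate/acetonitrile gradient) with on-line flow scintillation detection. Each peak is reported as percent of plasma radioactivity.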

[10] = system: Rattus norvegicus; assay: Cmax as total radioactivity in female Sprague-Dawley rat plasma at 10 mg/kg, po administered as single dose; type: ADME, organism-based; design: dose 10 mg/kg, dosed compound name [14C]lixivaptan, route oral
In short: (§2)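 Jugular-cannulated Sprague-Dawley rats (5/gender) were fasted 18 h and gavaged once with 10 mg/kg [14C]lixivaptan suspended in water/pluronic F68. K2EDTA blood was taken at 0.25–168 h, with donor blood replaced from 1 h on. Total radioactivity was read by LSC (ng-equiv/ml) and parent by validated LC-MS/MS. Noncompartmental Cmax, log-linear kel and trapezoidal AUC followed.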

[11] = system: Canis familiaris; assay: Tmax as total radioactivity in male beagle dog plasma at 10 mg/kg, po administered as single dose by LC-MS/MS analysis; type: ADME, organism-based, Canis lupus familiaris; design: dose 10 mg/kg, dosed compound name [14C]lixivaptan, route oral
In short: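 Male beagles given 10 mg/kg [14C]drug oral suspension; jugular K2EDTA blood at 0.25-168 h. Parent by validated LC-MS/MS, total radioactivity by LSC; Tmax observed; t1/2 = 0.693/kel from terminal log-linear regression.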

[12] = system: Rattus norvegicus; assay: AUC(0 to t) as total radioactivity in male Sprague-Dawley rat plasma at 10 mg/kg, po administered as single dose via gavage by LC-MS/MS analysis; type: ADME, organism-based; design: dose 10 mg/kg, dosed compound name [14C]lixivaptan, route oral; in short: as §2
[13] = system: Homo sapiens; assay: Total drug recovery in human at […], po administered as single dose measured after 168 hrs by liquid scintillation counting; type: ADME, organism-based; design: dosed compound name [14C]lixivaptan, route oral
In short: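 Healthy male volunteers given a single 100 mg (200 μCi) oral dose as 2×50-mg capsules with 250 ml water, fasted ≥10 h before and 4 h after dosing. Urine collected at 0-4, 4-8, 8-12, 12-24 h, then every 24 h to 168 h; feces collected as passed to 168 h. Feces homogenized (20% w/w) and combusted; radioactivity measured by LSC.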

[14] = system: Rattus norvegicus; assay: Drug level in male Sprague-Dawley rat plasma at 10 mg/kg, po administered as single dose via gavage measured after 1 hr by liquid scintillation counting; type: ADME, organism-based; design: dose 10 mg/kg, dosed compound name [14C]lixivaptan, route oral
In short: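 Single oral gavage of [14C]drug (10 mg/kg, 10 ml/kg) as suspension in deionized water with pluronic F68, ~29.8 µCi/mg; SD rats fasted 18 h, fed 4 h post-dose. Blood by cardiac puncture under isoflurane, 3 rats/time/gender, into K2EDTA at 1, 8, 24 h; plasma extracted twice with 2 vol acetonitrile, radio-HPLC on C18 with flow radioactivity detection, expressed as % plasma radioactivity.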

[15] = system: Rattus norvegicus; assay: Total Drug recovery in male Sprague-Dawley rat at 10 mg/kg, po administered as single dose via gavage measured after 168 hrs by liquid scintillation counting; type: ADME, organism-based; design: dose 10 mg/kg, dosed compound name [14C]lixivaptan, route oral
In short: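 Intact rats, 3/gender, given [14C]drug as a suspension in deionized water with pluronic F68 (10 ml/kg, ~29.8 μCi/mg), fasted 18 h before dosing, fed 4 h after. Urine and feces collected at 0-8, 8-24 h, then every 24 h for 7 days. Feces homogenized, combusted and counted; urine counted by LSC in duplicate. Recovery is % of dose, including cage wash/debris.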

[16] = system: Rattus norvegicus; assay: AUC (0 to 24 hrs) in male Sprague-Dawley rat at 10 mg/kg, po administered as single dose via gavage; type: ADME, organism-based, Plasma; design: time < 24 hr, dose 10 mg/kg, dosed compound name [14C]lixivaptan, route oral
In short: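 Sprague-Dawley rats (9/gender) were fasted 18 h and gavaged once with [14C]lixivaptan at 10 mg/kg (10 ml/kg), about 29.8 µCi/mg, suspended in deionized water with pluronic F68. Plasma came by cardiac puncture under isoflurane at 1, 8 and 24 h (3/gender/time) and was extracted twice with 2 volumes of acetonitrile. C18 radio-HPLC with a flow scintillation detector gave percent of plasma radioactivity per peak.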

[17] = system: Rattus norvegicus; assay: Drug recovery in cage wash/debris of female Sprague-Dawley rat at 10 mg/kg, po administered as single dose via gavage measured after 168 hrs by liquid scintillation counting; type: ADME, organism-based; design: dose 10 mg/kg, dosed compound name [14C]lixivaptan, route oral; in short: as §1

- Radiolabel recovery [1]: 5.77%
- AUC [2]: 94900 ng.Eq.hr/ml
- Radiolabel recovery [3]: 83.1%
- Cmax [4]: 454 ngequiv/ml
- Radiolabel recovery [5]: 91%
- Radiolabel recovery [6]: 20.5%
- Compound recovery [7]: 5.6%
- Radiolabel recovery [8]: 70.5%
- Compound recovery [9]: 21.2%
- Cmax [10]: 1960 ngequiv/ml
- Tmax [11]: 1.8 h
- AUCt [12]: 65700 ng.Eq.hr/ml
- Radiolabel recovery [13]: 84.2%
- Compound recovery [14]: 4.1%
- Radiolabel recovery [15]: 99%
- AUC [16]: 632 ng.Eq.hr/ml
- Radiolabel recovery [17]: 3.51%
Compound: Cc1ccc(F)cc1[14C](=O)Nc1ccc(C(=O)N2Cc3cccn3Cc3ccccc32)c(Cl)c1
